From PubChem BioAssay
Hits are enriched below; roughly 2.7% of the tested compounds scored in any of these assays.
Hck Nef HTS: inhibitors of Nef-activated human Hck kinase, primary screen, biochemical, Z-Lyte FRET, 384-well, Hck-YEEI; inhibition, % at 20 µM; AID 463187, 2010; Tyrosine-protein kinase HCK (Homo sapiens), P08631; Recombinant Hck-YEEI plus Nef, Z-Lyte FRET kinase assay; 220,000 tested, 0.68% active;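 active means Hck-Nef kinase inhibition above about 50%, limit read from the data; inactive means inhibition below that limit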;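 further: 0% = DMSO with Hck plus Nef and 100% = Hck alone without Nef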
MDM2 E3 inh: MDM2-luciferase reporter signal enhancers, primary screen, MDM2 E3 ligase inhibitor project, cell-based, luminescence, 1536-well | E3 ubiquitin-protein ligase Mdm2 (Homo sapiens), Q00987 | cell-based MDM2 ubiquitination luciferase reporter, 2 h; 0 = plate control, 100 = twice control, blank-subtracted | signal enhancement, % at 5 µM | 210,000 tested, 0.11% active | AID 1230, 2008;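 active means signal enhancement of 30% or more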;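 further: luminescence tracks abundance of the self-degrading MDM2-luciferase fusion protein; higher signal means inhibition of MDM2 E3 ligase activity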
Target sequence (Q00987 whole entry, looked up, the tested form may be a part): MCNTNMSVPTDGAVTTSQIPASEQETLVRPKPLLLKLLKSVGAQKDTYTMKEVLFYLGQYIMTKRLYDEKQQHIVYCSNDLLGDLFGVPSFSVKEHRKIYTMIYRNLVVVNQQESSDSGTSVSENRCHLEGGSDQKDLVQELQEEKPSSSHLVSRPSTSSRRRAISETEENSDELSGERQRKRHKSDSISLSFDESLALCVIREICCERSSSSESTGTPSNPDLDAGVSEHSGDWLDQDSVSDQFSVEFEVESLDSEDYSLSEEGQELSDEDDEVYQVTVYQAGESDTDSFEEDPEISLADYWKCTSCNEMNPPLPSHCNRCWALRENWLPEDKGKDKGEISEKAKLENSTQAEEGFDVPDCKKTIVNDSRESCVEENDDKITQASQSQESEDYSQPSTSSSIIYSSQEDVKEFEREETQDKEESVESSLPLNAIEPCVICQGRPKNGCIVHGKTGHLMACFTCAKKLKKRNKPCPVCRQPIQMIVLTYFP
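Material: stable MDM2–luciferase fusion reporter cells / Quantity: 2000 cells/well / Dosing: single 5 µM compound dose, 0.2% final DMSO / Buffer or medium: DMEM / Schedule: 4 h cell settling then 2 h compound exposure, 37 °C / Detection: luminescence with SteadyLite reagent, 15 min at room temperature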
TbHK1 inh: Trypanosoma brucei hexokinase 1 inhibitors, primary screen, biochemical, G6PDH-coupled NADH absorbance, MLSCN library | hexokinase 1 [Trypanosoma brucei] | 220,000 tested, 0.11% active | inhibition, % at 10 µM | recombinant TbHK1, G6PDH-coupled NADH A340;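 active means inhibition of 50% or more in the single-dose primary screen; inactive means inhibition below 50%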
Wee1 stabilizer: Wee1 degradation inhibitors, primary screen, cell-based, HeLa, Wee1K328M-luciferase, luminescence | Wee1-like protein kinase (Homo sapiens), P30291 | HeLa Luc-Wee1K328M stability; 100% = proteasome inhibitor MG132 effect | reporter increase, % at 5 µM | 220,000 tested, 1.2% active | AID 1321, 2008;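 active means activation above the mean of all tested compounds plus 3 SD, set per screening run, cut at about 8.8% in these data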;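 further: cells exposed to compound for 20 h before luminescence read; 0% = DMSO alone and 100% = MG132 at 30 µM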
14-3-3 Bad inh: inhibitors of 14-3-3 zeta/Bad binding, primary screen, biochemical, TR-FRET, bovine 14-3-3 zeta; 14-3-3 protein zeta/delta (Bos taurus), P63103; TR-FRET 14-3-3zeta/Dy647-pBad peptide displacement, 1 h; inhibition, % at 21.7 µM; 220,000 tested, 0.71% active; AID 781, 2007;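 active means inhibition above about 70%, limit read from the data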;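 further: 0% = full 14-3-3 plus peptide FRET controls and 100% = background without 14-3-3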
* hit, by the source's call; nt = no result given; [ ] = dose if it differs, or a comment.

SMILES | Hck Nef HTS | MDM2 E3 inh | TbHK1 inh | Wee1 stabilizer | 14-3-3 Bad inh
C=CCN=C1S/C(=C/c2cccc([N+](=O)[O-])c2)C(=O)N1CC=C | 13 | 4 | -39 | 9.9* | -3
CCOc1ccccc1OCCn1nnc2ccccc21 | 4 | -9 | -2 | 4 | 82*
COC(=O)c1ccc(NC(=S)NNC(=O)CC(C)C)cc1 | 3 | 7 | -14 | 10* | -4
Cc1ccc(CNC(=O)c2cc3c(=O)n4ccccc4nc3n(CC3CCCO3)c2=N)cc1 (stereo not given) | 39 | -2 | -5 | 3 | 8
O=C(CNCC1CCCCC1)Nc1ccccc1N1CCCCC1 | 1 | 21 | 8 | 0 | 80*
CCN(CC)CCNC(=O)c1ccc2c(=O)n(CCc3ccccc3)c(=O)[nH]c2c1 | 1 | -15 | -5 | -2 | -5
O=C(O)CCC(=O)Nc1ccccc1C(=O)N1CCN(c2ccc(Cl)cc2)CC1 | 18 | -1 | -4 | -1 | -11
CN1/C(=C/C2CC(=O)N(c3cccc4ccccc34)C2=O)C(C)(C)c2ccccc21 (stereo not given) | -13 | 7 | -7 | 3 | 9
COc1ccc2nc(N3CCCC3)c(C#N)cc2c1 | 2 | -3 | 10 | 8.9* | -3
COc1ccc(NS(=O)(=O)c2cc(OCC(N)=O)c(C)cc2Cl)cc1 | 4 | 12 | 32 | 2 | 9
Cc1ccc(Cl)cc1Nc1nc(-c2sc(NC(=O)c3cccc(Cl)c3)nc2C)cs1 | 8 | -11 | -79 | 6 | 89*
CCOc1ccc(-c2nnn(CC(=O)NCc3ccccc3)n2)cc1 | 26 | -9 | 0 | -3 | -2
CC1=CCC2(CO)COC(c3ccccc3O)C1C2 (stereo not given) | -3 | -6 | -2 | -3 | 0
Clc1ccc(Cl)c2sc(N3CCCC3)nc12 | 6 | -6 | 4 | -1 | 0
O=C(CCC1CCCC1)Nc1nnc(-c2ccc3c(c2)OCO3)s1 | 0 | -11 | -7 | 2 | 5
CC1=C(C(=O)NC(C)CCc2ccccc2)C2(CCC(C)CC2)OC1=O (stereo not given) | 25 | 36* | -39 | 0 | -10
COc1ccc(-c2cc(C(F)(F)F)n3nc(C(=O)NCCCN4CCOCC4)cc3n2)cc1 | 19 | 9 | -23 | 10* | -2
Clc1ccc(-c2ccc(SCc3ccccn3)nn2)cc1 | 1 | 6 | 1 | 10* | 0
Cc1ccc(Oc2ccc(-c3nnc(-c4ccccc4)o3)cc2[N+](=O)[O-])cc1C | 3 | -5 | 26 | 0 | -12
Cc1ccccc1NC(=O)Cn1c(O)c(N=NC(=O)c2ccccc2O)c2ccccc21 | 10 | -15 | 6 | 3 | 92*[fluorescence artefact?]
Cn1c(SCc2cccc(Br)c2)nnc1-c1ccccn1 | 11 | -4 | 3 | -5 | -10
C[C@H](NC(=O)c1nc[nH]c1C(=O)NCCCCCNC(=O)OC(C)(C)C)C(=O)OCc1ccccc1 | 12 | nt | 12 | 9.1* | -10
Cn1nnnc1NCc1cccc(Cl)c1Cl | 9 | -8 | 4 | -2 | -8
O=c1[nH]c2ccccc2c2nc3ccccn3c12 | 46 | -10 | 2 | 1 | 11
O=P1(Nn2cnnc2)C=C(c2ccccc2)OC(c2ccccc2)=C1 | 1 | -16 | -1 | 1 | 13
SMILES | Hck Nef HTS | MDM2 E3 inh | TbHK1 inh | Wee1 stabilizer | 14-3-3 Bad inh
CC(=O)c1ccc(OCC(O)CN(C)Cc2cccs2)cc1 (stereo not given) | 0 | -17 | 0 | -3 | 56
CC1=CC(C)(C)Nc2ccc(C)cc21 | 1 | -10 | 4 | -2 | 81*
CC(C)CC(NC(N)=O)C(=O)NCc1ccccc1Cl (stereo not given) | 0 | -10 | -2 | -2 | -3
CC(NS(=O)(=O)c1ccccc1)C1COc2ccccc2O1 (stereo not given) | 9 | 4 | 3 | 13* | 7
CC(C)n1c(=S)[nH]c2cc(Cl)ccc21 | -3 | -6 | -6 | 11* | -5
Cc1ccc(NC(=O)Cn2cccc2)cc1C | 0 | -12 | 1 | -1 | -3
CCOc1ccc(S(=O)(=O)n2nnc3ccccc32)cc1C(C)C | 3 | -7 | 3 | -1 | 71*
c1ccc(-c2csc(-n3cnnn3)n2)cc1 | 0 | -1 | 2 | 1 | -6
Cc1cc(C)cc(N(C(=O)CNS(=O)(=O)c2ccccc2)C(C(=O)NCc2ccccc2)c2ccc(C)o2)c1 (stereo not given) | 0 | -9 | 26 | 11* | 10
C/C(CC(=O)NCc1ccco1)=N\NC(=O)COc1ccc(C)cc1 | -1 | -14 | 39 | -2 | 24
O=C(c1ccco1)N1CCN(C(c2ccc(F)cc2)c2nnnn2Cc2cccs2)CC1 (stereo not given) | 1 | -5 | 4 | 1 | 90*
COc1ccc(CNc2oc(-c3cccc4ccccc34)nc2P(=O)(OC)OC)cc1 | 29 | -13 | -18 | 9.8* | -6
CCn1c(O)c(/C=C2\C=NN=C2c2ccccc2)sc1=S | 10 | -11 | -14 | -3 | 4
CCOC(=O)N1CCN(C(=O)c2cc3c(s2)-c2ccc(Cl)cc2S(=O)(=O)C3)CC1 | -4 | -22 | -6 | 10* | -6
O=C(Nc1cc(=O)[nH]c2ncnn12)c1ccccc1F | 9 | -7 | -4 | 9.4* | -1
COc1ccc(N2C(=S)N=C(Nc3ccccc3)C23CCCCC3)cc1 | 22 | 30* | -2 | 3 | -11
CCOC(=O)c1c(C)[nH]c(C(=O)COC(=O)c2ccc(O)cc2)c1C | 11 | -6 | -19 | -3 | 82*
COc1ccccc1OCC(=O)Nc1cc(S(=O)(=O)N2CCCCC2)ccc1N1CCCCC1 | 3 | 78* | 14 | 0 | 20
CC(=O)Nc1sc(N/N=C\c2ccccc2)nc1-c1cccs1 | 14 | 3 | -8 | 5 | -8
CCOc1ccc(NC2c3ccccc3C(=O)N2Cc2ccc3c(c2)OCO3)cc1 (stereo not given) | 7 | -15 | 10 | -1 | 8
Cc1ccc([N+](=O)[O-])cc1N=Cc1ccc(Br)s1 | -1 | -2 | -6 | -3 | 74*
Oc1cc(-n2cccn2)c(O)cc1-n1cccn1 | -148 | -7 | 16 | -4 | 3
O=c1oc2c(CN3CCOCC3)c(O)c(Cl)cc2c2c1CCC2 | 158* | -5 | -15 | -3 | -1
CCCNC(=O)c1noc2c1CCc1cc(OC)ccc1-2 | -3 | -26 | 5 | 10* | 8
